Like-named read-outs stand apart in the source and are kept apart here.
How the values were obtained:
human eRF3 = human eRF3 (Homo sapiens, UniProt P15170); assay: ITC binding of ligands to eRF3
Summary of the method: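 Run at 25°C in phosphate buffer pH 7.5 (25 mM K2HPO4, 0.1 M KCl, 10% glycerol, 1 mM DTT), MgCl2 0–10 mM. Cell: 6–15 μM His-tagged human eRF3 (aa 139–637), alone or with full-length eRF1, both E. coli-expressed. Syringe: ligand at 50–300 μM, 10 μl injections. Dilution heat subtracted; one-set-of-sites fit gave Ka and ΔH; ΔG and ΔS calculated; 2–4 repeats.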

prokaryotic RF3 = details: 5 mM Mg^2+ ref 28; cited from earlier work
S.pombe eRF3 = details: 2.0–2.5 mM Mg^2+ ref 24; cited from earlier work
eRF3•GDP = eRF3•GDP (Homo sapiens, UniProt P15170); assay: ITC binding of ligands to the eRF3•GDP complex; details: absence of eRF1
eRF1•eRF3 = eRF1•eRF3 (Homo sapiens, UniProt P15170); assay: ITC binding of guanine nucleotides to the eRF1•eRF3 complex
eRF1•eRF3•GDP = eRF1•eRF3•GDP (Homo sapiens, UniProt P15170); assay: Displacement ITC: eRF1•eRF3 saturated with GDP titrated with GTP; details: Tris buffer, 2 mM Mg^2+, competitive ligand binding model
Summary of the method: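 Proteins: human eRF1 and truncated human eRF3 (aa 139–637), both with a C-terminal His6 tag, expressed in E. coli, purified by Ni-NTA then anion exchange, and dialysed into assay buffer. Method: eRF1•eRF3 in the cell was saturated with one HPLC-purified nucleotide, then titrated with 10 μl aliquots of the other. K2 = Kapp(1 + K1[L1]). Run at 25°C, pH 7.5; dilution heats subtracted; 2–4 runs.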

[1] = target: truncated human eRF3 (amino acids 139-637), C-terminal hexahistidine (human) (UniProt P15170); assay: ITC
[2] = target: truncated human eRF3 (amino acids 139-637), C-terminal hexahistidine (human) (UniProt P15170); assay: ITC; remark: listed apart in the source

Nc1nc2c(ncn2[C@@H]2O[C@H](COP(=O)(O)OP(=O)(O)O)[C@@H](O)[C@H]2O)c(=O)[nH]1 [GDP]
fold increase of Kd at 2 mM Mg^2+ versus absence of Mg^2+ (human eRF3; both phosphate and Tris buffers): 1.7 fold | Kd (prokaryotic RF3): 5.5 nM | affinity of GDP for yeast eRF3 (in words) (S.pombe eRF3): lost

Nc1nc2c(ncn2[C@@H]2O[C@H](COP(=O)(O)OP(=O)(O)OP(=O)(O)O)[C@@H](O)[C@H]2O)c(=O)[nH]1 [GTP]
GTP binding to eRF3 (in words) (human eRF3; phosphate or Tris, absence and presence of 2 mM Mg^2+): failed to reveal any measurable GTP binding | GTP binding to eRF3•GDP (in words) (eRF3•GDP): no binding was detected | constant of GTP binding relative to that of GDP binding (eRF1•eRF3; 2.0 mM Mg^2+): four times higher | GTP binding, direct titration (in words) (eRF1•eRF3; Tris buffer): signal is too low to be measured directly | fold increase of GTP affinity by Mg^2+ (eRF1•eRF3; physiological Mg^2+ versus absence of Mg^2+): 6 fold | GTP binding constant (eRF1•eRF3•GDP): 1.8e+06 M⁻¹

human eRF1 (wild-type), C-terminal hexahistidine (from UniProt P62495 1-437) (natural protein)
dHobs (observed, not corrected for protonation) [1]: -13.5 kcal/mol | dHobs (observed, not corrected for protonation) [2]: -19.2 kcal/mol | stoichiometry N [2]: 0.47

Source: paper PMC1557817 (Nucleic Acids Research, 2006)
